Data from ChEMBL document CHEMBL1649506, “Novel antiviral agent DTriP-22 targets RNA-dependent RNA polymerase of enterovirus 71” (Antimicrob Agents Chemother, 2009).
Calls of active or inactive are those of the source. The rule behind the calls is not given here.

Key:
[1] = test system: Influenza A virus; assay: Antiviral activity against Influenza A virus (A/WSN/1933(H1N1)) infected in human RD cells assessed as protection against virus-induced cytopathogenicity; type: functional, organism-based
Method in brief: (§1)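 CPE neutralization test: cells seeded at 3 × 10^4/well and grown 24 h at 37°C, infected at MOI 0.005 PFU/cell. After adsorption, medium with 2% FBS and compound (twofold dilutions from 25 μM) or 0.5% DMSO added. Incubated 64 h at 35°C, then formaldehyde-fixed and crystal violet-stained, read at OD570. Triplicate, repeated at least twice. EC50 interpolated between bracketing dilutions.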

[2] = test system: Influenza B virus; assay: Antiviral activity against influenza B virus infected in human RD cells assessed as protection against virus-induced cytopathogenicity; type: functional, organism-based; method in brief: as §1
[3] = test system: Coxsackievirus A9; assay: Antiviral activity against Coxsackievirus A9 infected in human RD cells assessed as protection against virus-induced cytopathogenicity; type: functional, organism-based; conditions: Enterovirus B; method in brief: as §1
[4] = test system: Enterovirus A71; assay: Antiviral activity against EV71 infected in human RD cells assessed as inhibition of viral plaque formation 16 hrs by plaque formation assay; type: functional, organism-based; conditions: Enterovirus A
[5] = test system: Enterovirus A71; assay: Inhibition of EV71 recombinant 3D polymerase expressed in Escherichia coli BL21 (DE3) by polymerase elongation assay
Method in brief: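 His-tagged EV71 3D polymerase made in E. coli BL21(DE3) (50 μM IPTG, 25°C, 4 h) and purified on a nickel column. Assay used 1 μM enzyme in 50 mM HEPES pH 7.5, 5 mM MgCl2, 60 μM ZnCl2, 10 mM 2-mercaptoethanol, 5 μM UTP plus [α-32P]UTP, and dT15/poly(rA)300 primer/template. Run 10 min at 30°C, stopped with EDTA, product captured on DE81 filters and counted by scintillation.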

[6] = test system: Enterovirus A71; assay: Antiviral activity against 0.001 PFU/cell EV71 TW/2231/98 infected in human RD cells assessed as inhibition of viral plaque formation after 10 passages by plaque formation assay; type: functional, organism-based; conditions: Enterovirus A, TW/2231/98, RD
[7] = test system: Enterovirus A71; assay: Antiviral activity against 1 MOI EV71 infected in human RD cells assessed as viral progeny production at 1 uM treated 4 hrs postadsorption measured after 16 hrs; type: functional
[8] = test system: Enterovirus A71; assay: Antiviral activity against 1 MOI EV71 infected in human RD cells assessed as inhibition of viral plaque formation 16 hrs by plaque formation assay; type: functional, organism-based; conditions: Enterovirus A
Method in brief: (§2)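 Virus yield assay: RD cells (6 × 10^5/well) infected with EV71 TW/2231/98 at the stated MOI for 1 h at room temperature, washed twice, then kept in 2% FBS medium with compound (0–2.5 μM) at 35°C. At 16 h p.i., supernatant and debris pooled and titrated by plaque assay in RD cells (0.3% agarose overlay, 4 days at 35°C, crystal violet, PFU/ml).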

[9] = test system: Enterovirus A71; assay: Antiviral activity against EV71 harboring 2C […] T256A mutant gene infected in human RD cells assessed as inhibition of viral plaque formation 16 hrs by plaque formation assay; type: functional, organism-based; conditions: Enterovirus A
[10] = test system: Enterovirus A71; assay: Antiviral activity against EV71 harboring 3D […] R163K mutant gene infected in human RD cells assessed as inhibition of viral plaque formation 16 hrs by plaque formation assay; type: functional, organism-based; conditions: Enterovirus A
[11] = test system: Coxsackievirus B5; assay: Antiviral activity against Coxsackievirus B5 infected in human RD cells assessed as protection against virus-induced cytopathogenicity; type: functional, organism-based; conditions: Enterovirus B; method in brief: as §1
[12] = test system: Polymerase 3D (Human enterovirus 71 STH/MCN/2006), B2G369 [R163K]; assay: Inhibition of EV71 recombinant 3D polymerase R163K mutant expressed in Escherichia coli BL21 (DE3) assessed as enzyme activity at 250 to 500 uM by polymerase elongation assay; set-up: scale not given: the % may be the effect or the level left; conditions: Enterovirus A71
[13] = test system: Enterovirus A71; assay: Antiviral activity against EV71 harboring VP1 […] V192M mutant gene infected in human RD cells assessed as inhibition of viral plaque formation 16 hrs by plaque formation assay; type: functional, organism-based
[14] = Cytotoxicity against human RD cells after 16 hrs by MTS-based assay; type: cell-based
[15] = test system: Coxsackievirus A16; assay: Antiviral activity against Coxsackievirus A16 infected in human RD cells assessed as protection against virus-induced cytopathogenicity; type: functional, cell-based; conditions: Enterovirus A; method in brief: as §1
[16] = test system: Enterovirus A71; assay: Antiviral activity EV71 1743 infected in human RD cells assessed as protection against virus-induced cytopathogenicity; type: functional, organism-based; conditions: Enterovirus A, 1743, RD; method in brief: as §1
[17] = test system: Enterovirus A71; assay: Antiviral activity against 0.001 PFU/cell EV71 TW/2231/98 infected in human RD cells assessed as inhibition of viral plaque formation after 14 passages by plaque formation assay; type: functional, organism-based; conditions: Enterovirus A, TW/2231/98, RD
[18] = test system: Human alphaherpesvirus 1; assay: Antiviral activity against HSV1 infected in human RD cells assessed as protection against virus-induced cytopathogenicity; type: functional, organism-based; conditions: Human alphaherpesvirus 1, RD
[19] = Selectivity index, ratio of CC50 for human RD cells to EC50 for 1 MOI EV71 infected in human RD cells
[20] = test system: Enterovirus A71; assay: Antiviral activity against 0.001 PFU/cell EV71 infected in human RD cells assessed as inhibition of viral plaque formation at 0.1 uM after 16 hrs by plaque formation assay; type: functional; set-up: scale not given: the % may be the effect or the level left; method in brief: as §2
[21] = test system: Enterovirus A71; assay: Antiviral activity against 0.001 MOI EV71 infected in human RD cells assessed as inhibition of viral plaque formation 16 hrs by plaque formation assay; type: functional, organism-based; conditions: Enterovirus A; method in brief: as §2
[22] = test system: Enterovirus A71; assay: Antiviral activity against 1 MOI EV71 infected in human RD cells assessed as inhibition of viral progeny production at 1 uM treated 4 hrs postadsorption measured after 16 hrs; type: functional, organism-based
[23] = test system: Echovirus E9; assay: Antiviral activity against Echovirus 9 infected in human RD cells assessed as protection against virus-induced cytopathogenicity; type: functional, organism-based; conditions: Enterovirus B; method in brief: as §1
[24] = test system: Coxsackievirus B2; assay: Antiviral activity against Coxsackievirus B2 infected in human RD cells assessed as protection against virus-induced cytopathogenicity; type: functional, organism-based; conditions: Enterovirus B; method in brief: as §1
[25] = test system: Coxsackievirus B1; assay: Antiviral activity against Coxsackievirus B1 infected in human RD cells assessed as protection against virus-induced cytopathogenicity; type: functional, organism-based; conditions: Enterovirus B; method in brief: as §1
[26] = test system: Enterovirus A71; assay: Antiviral activity EV71 BrCr infected in human RD cells assessed as protection against virus-induced cytopathogenicity; type: functional, organism-based; conditions: Enterovirus A; method in brief: as §1
[27] = test system: Enterovirus A71; assay: Antiviral activity against EV71 harboring 3D […] R163K/S264L mutant gene infected in human RD cells assessed as inhibition of viral plaque formation 16 hrs by plaque formation assay; type: functional, organism-based; conditions: Enterovirus A
[28] = test system: Coxsackievirus A24; assay: Antiviral activity against Coxsackievirus A24 infected in human RD cells assessed as protection against virus-induced cytopathogenicity; type: functional, organism-based; conditions: Enterovirus C; method in brief: as §1
[29] = test system: Enterovirus A71; assay: Antiviral activity against 0.001 PFU/cell EV71 TW/2231/98 infected in human RD cells assessed as inhibition of viral plaque formation after 5 passages by plaque formation assay; type: functional, organism-based; conditions: Enterovirus A, TW/2231/98, RD
[30] = test system: Enterovirus A71; assay: Antiviral activity against 0.001 PFU/cell EV71 TW/2231/98 infected in human RD cells assessed as inhibition of viral plaque formation after 16 hrs by plaque formation assay; type: functional, organism-based; conditions: Enterovirus A, TW/2231/98, RD; method in brief: as §2
[31] = test system: Enterovirus A71; assay: Antiviral activity EV71 2231 infected in human RD cells assessed as protection against virus-induced cytopathogenicity; type: functional, organism-based; conditions: Enterovirus A, 2231, RD; method in brief: as §1
[32] = test system: Coxsackievirus B3; assay: Antiviral activity against Coxsackievirus B3 infected in human RD cells assessed as protection against virus-induced cytopathogenicity; type: functional, organism-based; conditions: Enterovirus B; method in brief: as §1
[33] = test system: Coxsackievirus B4; assay: Antiviral activity against Coxsackievirus B4 infected in human RD cells assessed as protection against virus-induced cytopathogenicity; type: functional, organism-based; conditions: Enterovirus B; method in brief: as §1
[34] = test system: Enterovirus A71; assay: Antiviral activity against 1 MOI EV71 infected in human RD cells assessed as inhibition of viral RNA production at 2 uM after 6 to 14 hrs by slot blot analysis; type: functional, organism-based
Method in brief: (§3)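 RD cells infected with EV71 at MOI 1 PFU/cell for 1 h at room temperature, washed, then kept in medium with 2 μM compound at 35°C. Intracellular RNA extracted at intervals p.i. Viral RNA quantified by TaqMan real-time RT-PCR, or by slot blot with DIG-labelled genome- and antigenome-specific RNA probes. Compared with DMSO at each time point.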

[35] = test system: Enterovirus A71; assay: Antiviral activity against 1 MOI EV71 infected in human RD cells assessed as inhibition of viral progeny production at 1 uM treated 2 hrs postinfection measured after 16 hrs; type: functional; conditions: Enterovirus A
[36] = test system: rhinovirus A2; assay: Antiviral activity against HRV2 infected in human RD cells assessed as protection against virus-induced cytopathogenicity; type: functional, organism-based; conditions: Rhinovirus A; method in brief: as §1
[37] = test system: Enterovirus A71; assay: Inhibition of EV71 recombinant 3D polymerase expressed in Escherichia coli BL21 (DE3) assessed as inhibition of Vpg-pU(pU) synthesis at 250 to 500 uM by gel electrophoresis
Method in brief: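 VPg uridylylation: 1 μM recombinant EV71 3D with 2 μg synthetic VPg, 0.5 μg poly(rA)300, 10 μM UTP plus 0.04 μM [α-32P]UTP, in 50 mM HEPES pH 7.5 with 2.5 mM Mn(OAc)2 and 8% glycerol. Incubated 60 min at 33°C. Products resolved on 13.5% Tricine SDS-PAGE and detected by autoradiography.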

[38] = test system: Enterovirus A71; assay: Antiviral activity against 1 MOI EV71 infected in human RD cells assessed as inhibition of IRES-mediated viral RNA translation at 2 uM after 6 to 14 hrs by luciferase reporter gene assay; type: functional, organism-based
[39] = Antiviral activity against Coxsackievirus A10 infected in human RD cells assessed as protection against virus-induced cytopathogenicity; type: functional, cell-based; conditions: Enterovirus A; method in brief: as §1
[40] = test system: Human alphaherpesvirus 2; assay: Antiviral activity against HSV2 infected in human RD cells assessed as protection against virus-induced cytopathogenicity; type: functional, organism-based; conditions: Human alphaherpesvirus 2, RD
[41] = test system: Enterovirus A71; assay: Antiviral activity EV71 4643 infected in human RD cells assessed as protection against virus-induced cytopathogenicity; type: functional, organism-based; conditions: Enterovirus A, 4643, RD; method in brief: as §1
[42] = test system: Enterovirus A71; assay: Antiviral activity against 1 MOI EV71 infected in human RD cells assessed as inhibition of viral RNA production at 2 uM after 6 to 14 hrs by real-time RT-PCR analysis; type: functional; conditions: Enterovirus A; method in brief: as §3
[43] = test system: Coxsackievirus B6; assay: Antiviral activity against Coxsackievirus B6 infected in human RD cells assessed as protection against virus-induced cytopathogenicity; type: functional, organism-based; conditions: Enterovirus B; method in brief: as §1

Cc1ccsc1C(c1ccccc1Br)N1CCN(c2ncnc3c2cnn3-c2ccccc2)CC1 (stereo not drawn)
EC50 [1]: 5980 nM | EC50 [2]: 5900 nM | EC50 [3]: 990 nM | EC50 [4]: 308 nM | inhibition [5]: Dose-dependent effect | EC50 [6]: > 25000 nM | Activity [7]: 76% | EC50 [8]: 160 nM | EC50 [9]: 279 nM | EC50 [10]: > 25000 nM | EC50 [11]: 130 nM | Activity [12]: 28% | EC50 [13]: 240 nM | CC50 at 16 h [14]: 100000 nM | EC50 [15]: 80 nM | EC50 [16]: 440 nM | EC50 [17]: > 25000 nM | EC50 [18]: > 25000 nM | Ratio CC50/EC50 [19]: 625 | Activity [20]: 95% | EC50 [21]: 23 nM | inhibition [22]: inactive | EC50 [23]: 1220 nM | EC50 [24]: 70 nM | EC50 [25]: 240 nM | EC50 [26]: 150 nM | EC50 [27]: > 25000 nM | EC50 [28]: 80 nM | EC50 [29]: 250 nM | EC50 [30]: 740 nM | EC50 [31]: 980 nM | EC50 [32]: 260 nM | EC50 [33]: 230 nM | inhibition [34]: Active | inhibition at 1 µM [35]: 79% | EC50 [36]: 1690 nM | inhibition [37]: inactive | inhibition [38]: inactive | EC50 [39]: 1060 nM | EC50 [40]: > 25000 nM | EC50 [41]: 130 nM | inhibition at 2 µM [42]: 87% | EC50 [43]: 330 nM
